Assay outcomes as filed in PubChem BioAssay.
core dimer inh = inhibitors of HCV core protein dimerization, primary screen, biochemical, TR-FRET, high-throughput. TR-FRET GST/Flag-core106 dimerization, 1536-well. inhibition, % at 5 µM. 0.33% of 300,000 active;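 active = inhibition above the mean of all tested compounds plus 3 SD, set per screening campaign, cut at about 45% in these data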
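System – GST-tagged and Flag-tagged HCV core protein residues 1-106 · Repeats – one well for each compound · Technique – TR-FRET 671 and 617 nm emission · Doses – one concentration, 5 µM, in 0.5% DMSO · Times – 4 h, 22.5 °C incubation · Also added – Eu donor and XL665 acceptor anti-tag antibodies · Measure – percent inhibition of core106 dimerization signal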
UHRF1 binding = UHRF1 methylated DNA binding inhibitors, primary screen, counter-screen for MBD2 inhibitor project, biochemical, TR-FRET, human UHRF1, single concentration; E3 ubiquitin-protein ligase UHRF1 (Homo sapiens), Q96T88; 0.75% of 370,000 active; inhibition, % at 4.4 µM; UHRF1 binding to methylated oligo; in the data active = inhibition above about 21%;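 also: UHRF1 SRA domain binding a hemimethylated CpG hairpin DNA probe; 0% = median of test compound wells and 100% = reference inhibitor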
LEDGF integ inh = blockers of LEDGF/p75-dependent integrase strand transfer – biochemical, TR-FRET, high throughput, primary screen; HIV-1 integrase (with human LEDGF/p75); TR-FRET IN-LEDGF/p75 DNA integration, Eu/Cy5; inhibition, % at 3.7 µM; 0.64% of 370,000 active;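 active = inhibition above the screen-wide mean plus 3 SD, cut at about 13% in these data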;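 also: signal is the Cy5 over europium emission ratio at 671 and 618 nm; 0% = plate median of compound wells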
MBD2 DNA inh = inhibitors of MBD2 binding to methylated DNA, primary screen, biochemical, TR-FRET, DNA-binding domain, human; inhibition, % at 4.4 µM; MBD2 binding to methylated oligonucleotide; 0.31% of 370,000 active; in the data active = inhibition above about 13%
Target sequence (Q9UBB5 whole entry, looked up, the tested form may be a part): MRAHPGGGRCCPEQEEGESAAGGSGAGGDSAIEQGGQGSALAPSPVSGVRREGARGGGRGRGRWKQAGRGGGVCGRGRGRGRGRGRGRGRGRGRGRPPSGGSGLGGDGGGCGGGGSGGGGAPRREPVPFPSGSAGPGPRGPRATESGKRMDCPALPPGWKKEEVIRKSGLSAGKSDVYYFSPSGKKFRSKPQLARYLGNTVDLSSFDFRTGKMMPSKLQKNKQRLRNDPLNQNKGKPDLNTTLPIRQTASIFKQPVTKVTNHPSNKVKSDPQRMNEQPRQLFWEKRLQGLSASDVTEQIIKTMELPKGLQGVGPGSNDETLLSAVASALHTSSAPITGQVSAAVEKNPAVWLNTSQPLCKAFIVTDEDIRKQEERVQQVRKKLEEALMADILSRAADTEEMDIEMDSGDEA
TDP2 absorb = human TDP2 enzyme inhibitors, primary screen, biochemical, epi absorbance, recombinant enzyme. T5PNP hydrolysis, p-nitrophenol absorbance 415 nm. inhibition, % at 12.8 µM. 0.34% of 370,000 active;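 active = inhibition above the mean of all tested compounds plus 3 SD, set per campaign, cut at about 25% in these data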;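 also: 0% = DMSO with enzyme and 100% = buffer with substrate but no TDP2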
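Material: recombinant human TDP2; quantity: TDP2 enzyme at 120 nM final; medium: Tris-HCl pH 7.5 with MgCl2; compound: single concentration, 12.8 µM nominal, with 1% DMSO; incubation: 2 h enzyme incubation at 37 °C; signal: epi absorbance; measure: percent inhibition; benchmarks: high control without enzyme, low control DMSO plus TDP2; repeats: singlicate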
The depositor's hits bear a star; nt = no result given. Compounds with a hit are over-represented: about 1.8% of the library has one in this group of screens.

SMILES	core dimer inh	UHRF1 binding	LEDGF integ inh	MBD2 DNA inh	TDP2 absorb
CCCC/C=C1\CCc2c([nH]c3ccccc23)C1=O	6	24*	0	0	-3
CC(C)(C)NC(=S)N/N=C/c1c(Cl)cccc1Cl	5	36*	3	0	6
O=C(COC(=O)/C=C/c1ccc(Br)o1)Nc1ccc2[nH]c(=O)[nH]c2c1	90*	0	2	-3	7
C=CCN1C(C(=O)OC)CN(Cc2cn(Cc3ccc(F)cc3)nn2)CCS1(=O)=O (configuration not stated)	nt	14	6	5	3
CCN(CC)c1ccc(C(=O)OCc2cc(=O)oc3cc(O)ccc23)cc1	50*	0	0	-3	-4
COc1ccc(CN2C(C(=O)NC3CCCC3)CSCCS2(=O)=O)cc1 (configuration not stated)	nt	2	-2	7	2
O=C(c1cccs1)N1CCN(Cc2ccccn2)CC1	1	24*	10	11	17
CC(C)c1ccc(CN2CC(C(=O)Nc3ccccc3)CC2=O)cc1 (configuration not stated)	-6	27*	0	-1	-5
O=C(O)C1=C(C(=O)Nc2cc(C(F)(F)F)ccc2Cl)CCCC1	-6	29*	-3	-1	4
CCc1sc(C(=O)Nc2ccc(N3CCOCC3)cc2)cc1C	nt	2	2	-2	-10
Cc1cccc(-n2ccc(=O)c(C(=O)Nc3ccc(S(=O)(=O)Nc4nccs4)cc3)n2)c1	15	-1	-2	-1	12
CCOC(=O)[C@@]12CN(C(=O)OC(C)(C)C)CC=C1N(Cc1ccc(OC)cc1)C(=O)[C@H]2CC(=O)NCC12CC3CC(CC(C3)C1)C2	nt	0	-4	4	-1
CC1CC(C)CN(C(=O)COC(=O)c2ccc(S(=O)(=O)N(C)c3ccccc3)cc2)C1 (configuration not stated)	nt	21*	7	2	-13
Cn1c(=O)c2cccnc2c(=O)n1C	nt	3	-3	1	-8
Cc1cc(C)c(-c2c(O)c3cccnc3n(C)c2=O)c(C)c1	-8	29*	-1	-4	-2
CN(C(=O)[C@H]1O[C@@H](n2cnc(C(N)=O)n2)[C@H](O)[C@@H]1O)c1ccccc1	nt	1	-6	-1	-2
CCOC(=O)Cn1cc(CN2C(C(=O)OC)CN(Cc3ccccc3)CCS2(=O)=O)nn1 (configuration not stated)	nt	17	2	5	0
Cc1ccc(-n2c3c(c(=O)[nH]c2=O)C(NS(=O)(=O)c2ccc(Cl)cc2)(C(F)(F)F)C(=O)N3)cc1 (configuration not stated)	3	28*	2	4	2
CCC(=O)c1ccc(OCc2ccc(C(=O)c3ccccc3)cc2)cc1	3	22*	-1	9	-2
COC(=O)c1cc2c(c3c4cc(F)ccc4n(S(=O)(=O)c4ccc(C)cc4)c13)C(=O)N(Cc1ccc(N(C)C)cc1)C2	nt	-3	-3	-5	4
COc1ccccc1OCCCn1c(=O)oc2ccc(C)cc21	-3	-2	-1	-6	1
COc1ccc(NC(=O)NC(C)(C(F)(F)F)C(F)(F)F)cc1	-4	1	4	-5	4
O=C(N/N=C/C=C/c1ccccc1[N+](=O)[O-])c1cccs1	-3	-1	5	-2	5
COC1=C[C@H](C(=O)NCCOC(C)=O)[C@H](C)[C@@H](c2ccccc2)CC1=O	nt	0	-4	1	6
CCOc1cccc(-c2nc3cc(C)ccc3o2)c1	-3	26*	11	11	14
SMILES	core dimer inh	UHRF1 binding	LEDGF integ inh	MBD2 DNA inh	TDP2 absorb
CCOc1ccc(C2C(C#N)=C(N)SC(N)=C2C#N)cc1OC	57*	nt	nt	nt	nt
Cc1c(C(=O)OCC(=O)NCCc2ccc(S(N)(=O)=O)cc2)oc2ccccc12	nt	37*	-1	3	5
COc1ccccc1NC(=O)/C(=C/c1cccc([N+](=O)[O-])c1)c1ccccc1	8	47*	-5	-3	-5
CC(=O)Nc1c(S(=O)(=O)c2ccccc2)c2nc3ccccc3nc2n1Cc1ccccc1	11	-3	3	4	2
NC(=O)[C@H]1CC2(CC(c3cccc(NC(=O)CC(c4ccccc4)c4ccccc4)c3)=NO2)CN1C(=O)c1ccccc1C(=O)c1ccccc1 (some centres not stated)	46*	-3	0	3	-6
Cc1c(C(=O)OCC2CCCO2)[nH]c2c1C(=O)CC(c1ccco1)C2 (configuration not stated)	86*	nt	nt	nt	nt
CCNc1ccc([N+](=O)[O-])cc1	4	41*	3	-2	-2
O=[N+]([O-])c1ccc(Cl)c2c1C1C=CCC1C(c1ccccn1)N2 (configuration not stated)	58*	-6	5	-1	0
Cc1ccc(C2CCC3(CCC(=O)N3CCO)CC2)cc1 (configuration not stated)	nt	2	3	2	1
CN(CCOC(=O)c1cc2ccccc2o1)C1CN(Cc2cn(Cc3cccc(F)c3)nn2)S(=O)(=O)C1 (configuration not stated)	nt	6	0	4	-4
Cc1ccc(-c2cnc(NC(=O)c3cccc(Br)c3)s2)c(C)c1	-6	26*	-2	13	6
Cc1[nH][nH]c(=O)c1N=Nc1ccccc1Cl	-2	-15	0	-15	-1
COCc1cc(C)nc(OCC(=O)N/N=C/c2ccc(OC)c(O)c2)c1C#N	-6	36*	-2	-2	4
CCN(CCNCC(O)COCc1ccc(Cl)cc1)c1cccc(C)c1 (configuration not stated)	3	29*	2	-4	1
C[C@@H]1COc2cc(NCCO)ccc2S(=O)(=O)N1	nt	22*	0	8	2
CC[C@H](C)/C=C(C)/C=C/C(=O)Cc1cc(O)c(C)c(O)c1C=O	67*	-3	6	-2	1
CSc1nc(SCCO)c2sc3nc(-c4ccco4)c4c(c3c2n1)CC(C)(C)OC4	nt	3	8	8	12
CC(=O)c1ccc(NCCCN2CCC(C(O)(c3ccccc3)c3ccccc3)CC2)cc1	nt	5	4	3	2
CCOc1cccc(-c2nnc3n2N=C(c2ccc(OC)cc2)CS3)c1	nt	0	0	-2	1
Cc1cc(C(=O)OCC(=O)NC2CCCC2)c2ccccc2n1	nt	-2	0	-5	-1
